Results taken from PubChem BioAssay AID651877 (Broad Institute, 2012).

Test system: T. cruzi CAI/72 in BESM cells, trypomastigote emergence microscopy
Experiment: T. cruzi re-emergence after compound removal – imaging, CAI/72 strain, BESM host cells, 20-day treatment, mechanism study for T. cruzi inhibitor project, late-stage follow-up (AID 651877)
Settings: stronger effect = higher value
Method in brief: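 System: bovine embryo skeletal muscle (BESM) cells infected with T. cruzi CAI/72 / Measured by: daily light-microscopy check for emerging trypomastigotes / Measure: trypomastigote emergence timing, absence indicating cure, delay indicating static effect / Schedule: wash 24 h post-infection, alternate-day dosing 20 days, 38-day washout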

| Structure (SMILES) | day of emergence (at 0.25 µM) [days] | normalised slope vs benznidazole | day of emergence (at 0.74 µM) [days] | day of emergence (at 2.2 µM) [days] |
| --- | --- | --- | --- | --- |
| CC(C)N1C[C@@H](C)[C@H](CN(C)Cc2cccc(Oc3ccccc3)c2)Oc2c(NC(=O)c3ccncc3)cccc2C1=O | 18 | 66 | – | – |
| C[C@@H]1CN([C@@H](C)CO)C(=O)c2cccc(NC(=O)c3ccncc3)c2O[C@H]1CN(C)Cc1ccc(Cl)cc1 | 4 | 6 | 15 | 17 |
| C[C@H]1CN([C@@H](C)CO)C(=O)c2cccc(NC(=O)c3ccncc3)c2O[C@H]1CN(C)Cc1ccc(Oc2ccccc2)cc1 | 4 | 70 | – | – |
| C[C@H](CO)N1C[C@H](C)[C@H](CN(C)Cc2ccc(Oc3ccccc3)cc2)Oc2c(NC(=O)c3ccncc3)cccc2C1=O | 4 | 70 | – | – |
| C[C@@H]1CN([C@H](C)CO)C(=O)c2cccc(NC(=O)c3ccncc3)c2O[C@H]1CN(C)Cc1ccc(Oc2ccccc2)cc1 | 4 | 5.6 | 30 | > 37 |
| C[C@H]1CN([C@@H](C)CO)C(=O)c2cccc(NC(=O)c3ccncc3)c2O[C@@H]1CN(C)Cc1ccc(Oc2ccccc2)cc1 | 4 | 70 | – | – |
| O=C(Cn1ccnc1[N+](=O)[O-])NCc1ccccc1 | -14 | 8 | 1 | 6 |
| C[C@@H]1CN([C@@H](C)CO)C(=O)c2cccc(NC(=O)c3ccncc3)c2O[C@H]1CN(C)Cc1ccc(Oc2ccccc2)cc1 | 4 | 20 | > 37 | – |
| C[C@@H]1CN([C@H](C)CO)C(=O)c2cccc(NC(=O)c3ccncc3)c2O[C@H]1CN(C)Cc1ccccc1 | 4 | 70 | – | – |
| C[C@@H]1CN([C@@H](C)CO)C(=O)c2cccc(NC(=O)c3ccncc3)c2O[C@H]1CN(C)Cc1cccc(Cl)c1 | 4 | 6 | 17 | 18 |
